# Diaph act CS: compounds boosting diaphorase resazurin reduction – biochemical, uHTS, resorufin fluorescence, counter-screen for diaphorase-coupled primary assays, primary screen | activation factor at 20 µM | Diaphorase/resazurin coupled assay, 16 min; active compounds read high; 1 = vehicle wells, 0 = NADH-free wells | 190,000 compounds, 0.005% hits;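 active = diaphorase activity raised at least twofold by the compound at 20 µM; inactive = activation factor below 2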
#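 Material: Clostridium kluyveri diaphorase, purified enzyme; Quantity: enzyme 0.07 U/mL final; Medium: HEPES pH 7.4 buffer with MgCl2 and Tween 20; Dosing: single compound dose of 20 µM, 1% DMSO final; Schedule: 16 min reaction at room temperature; Measured by: red resorufin fluorescence at 544/590 nm excitation/emission.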
# DTT redox prof: compounds producing H2O2 with reducing agent – biochemical, NIH compound library profiling, artefact control for MLSCN library redox annotation, primary screen | activation, % at 10 µM | DTT-dependent redox cycling H2O2, phenol red/HRP absorbance; 100% = 100 µM peroxide control, 0% = buffer | 200,000 compounds, 0.03% hits | AID 878, 2007;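 active = activation of at least 50% relative to the plate's high and low controls in the primary single-dose screen; inactive = activation below 50%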;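 also: compound incubated with DTT at 0.8 mM final as the reducing agent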
# PfG6PD inh: PfG6PD enzyme inhibitors, primary screen, biochemical, fluorescence intensity, uHTS. glucose-6-phosphate dehydrogenase-6-phosphogluconolactonase (Plasmodium falciparum 3D7). PfGluPho enzyme, NADPH resazurin-diaphorase fluorescence. inhibition, % at 20 µM. 350,000 compounds, 0.78% hits;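 active = inhibition reaching at least a set limit at 20 µM in the primary screen, cut at about 59% in these data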
# Lmaj promast: Leishmania major promastigote growth inhibition, primary screen. inhibition, % at 10 µM. 200,000 compounds, 9% hits. Leishmania major promastigotes, resazurin fluorescence viability;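 also: promastigotes grown with compound for 44 hours at 28 °C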
# Diaph inh CS: diaphorase inhibitors and chemical oxidizers, primary screen, counter-screen for diaphorase-coupled primary assays, biochemical, uHTS, resorufin fluorescence; diaphorase resazurin-to-resorufin fluorescence, NADH, 16 min; bacterial (C. kluyveri) enzyme, not human; inhibition, % at 20 µM; 190,000 compounds, 0.69% hits; AID 1217, 2008;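 active = primary screen inhibition at 20 µM above a set limit, cut at about 50% in these data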
#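 Test system: bacterial diaphorase enzyme (C. kluyveri); Quantity: 0.14 U/mL diaphorase, enzyme working solution; Times: reaction incubation of 16 min at room temperature; Measured by: fluorescence of resorufin formed from resazurin, Ex 544/Em 590 nm; Benchmarks: positive control minus NADH, DMSO neutral control.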
# G6PDH counter: L. mesenteroides G6PDH inhibitors, counter-screen for G6PDH-coupled screening assays, biochemical, Leuconostoc mesenteroides enzyme; glucose-6-phosphate dehydrogenase [Leuconostoc mesenteroides]; Purified L. mesenteroides G6PDH, diaphorase/resazurin coupled fluorescence, 45 min; inhibition, % at 5 µM; 200,000 compounds, 0.12% hits
# L major 1uM: Leishmania major promastigote growth inhibition, confirmation, 1 µM repeat of primary hits. 1,100 compounds, 13% hits. AID 1258, 2008. inhibition, % at 1 µM. L. major promastigote growth, resazurin fluorescence, 48 h. shares compounds with Lmaj promast;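 active = inhibition above about 50% in both repeat tests, limit read from the data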
# A number is an active result; – = inactive; · = no result given. Many of the other results were omitted from the sample, so hits are more common in it than they were. Rule as the data show it, unless noted: active = inhibition above about 50%; inactive = the rest.
SMILES,Diaph act CS,DTT redox prof,PfG6PD inh,Lmaj promast,Diaph inh CS,G6PDH counter,L major 1uM
COc1ccc(/C=N/NC(=O)c2cccc([N+](=O)[O-])c2)cc1OS(=O)(=O)c1ccc(C)cc1,–,–,–,87.5,–,–,–
COc1cccc(C(=O)NCC(=O)OCc2ccc(F)cc2Cl)c1,–,–,–,–,–,–,·
O=C(Cn1cnc2ccc(Cl)cc2c1=O)NC1CCS(=O)(=O)C1 (stereo not given),·,·,–,·,·,·,·
CC1CCc2sc(C(=O)OCC(=O)NCc3ccc(F)cc3)cc2C1 (stereo not given),–,–,–,–,–,–,·
COc1cc(CNc2ccc(N3CCN(C(C)=O)CC3)cc2)ccc1OCc1ccccc1,–,–,–,–,–,–,·
CCOc1cc2c3c(c1)C(C)=CC(C)(C)N3C(=O)C2=O,–,–,–,–,–,–,·
COc1ccc(C2=NN(C(=O)CCCC(=O)O)C(c3cn(-c4ccccc4)nc3-c3ccccc3)C2)cc1 (stereo not given),·,·,–,·,·,·,·
OCCN1CCN(C(=S)Nc2ccc(SC(F)F)cc2)CC1,–,–,–,–,–,–,·
O=C1CC(c2ccccc2Br)c2cc3c(cc2N1)CCC3 (stereo not given),–,–,·,100,–,–,88
CCOC(=O)c1c(NC(=O)c2ccc(S(=O)(=O)N3CCOCC3)cc2)sc2c1CCN(C)C2,–,–,–,68,–,–,–
O=C(CCCN1C(=O)/C(=C/c2cccc(Br)c2)SC1=S)Nc1cccnc1,–,–,–,–,–,–,·
Oc1ccc(-c2nc3c4c(ncn3n2)-c2ccccc2CC42CCCC2)cc1,–,–,–,87.1,–,–,–
Cc1c(C(=O)N2CCC3(CC2)CC(=O)c2ccccc2O3)cccc1[N+](=O)[O-],·,·,–,·,·,·,·
CCn1c(=O)cc(OCC(=O)NCCCN2CCCC2=O)c2ccccc21,·,·,–,·,·,·,·
COc1ccc(C2C(=O)N(C3CCCCC3)CC(=O)N2Cc2ccc3c(c2)OCO3)cc1 (stereo not given),–,–,–,91,–,–,–
CCN1CCN(CC(=O)Nc2ccc(Cl)c(S(=O)(=O)N(C)C)c2)CC1,–,–,–,–,–,–,·
ClC(Br)=C(n1cnc2ccccc21)n1cnc2ccccc21,–,–,–,99.7,–,–,–
O=C(/C=C/c1ccc(S(=O)(=O)N2CCOCC2)cc1)OCC(=O)c1ccc([N+](=O)[O-])cc1,·,·,–,·,·,·,·
CCOC(=O)/C(=C/c1ccc(OC(F)F)cc1)C1=Nn2c(nnc2-c2ccc(Cl)cc2)SC1,·,·,–,·,·,·,·
S=c1[nH]nc(-c2cc(-c3ccco3)[nH]n2)n1-c1cccc2ccccc12,–,–,–,97.7,–,–,–
COc1ccc([C@@H]2Sc3cc(OC)ccc3N(CCN(C(C)C)C(C)C)C(=O)[C@H]2OC(C)=O)cc1,–,–,–,74,–,–,–
CSc1ncnc2c1ncn2CCCNCCCN1CCCC1=O,·,·,–,·,·,·,·
Cc1ccc(C[n+]2cccc(-c3ccccc3)c2)c(C)c1,–,–,–,91.4,–,–,–
Fc1ccc(Sc2ccccc2CNC2=NCCN2)cc1,–,–,–,99.6,–,–,–
Cc1ccccc1N1C(S)=C(C#N)C(=O)NC12CCCCC2,–,–,–,51.0,–,–,–
SMILES,Diaph act CS,DTT redox prof,PfG6PD inh,Lmaj promast,Diaph inh CS,G6PDH counter,L major 1uM
O=C1c2ccccc2C(=O)C12Cc1ccccc1N1CCN(c3ccccc3)CC12 (stereo not given),–,–,–,65,–,–,67
CC(=O)/C=C/n1c(=S)oc2ccccc21,–,–,–,100.5,–,–,–
CN(Cc1ccccc1)C(=O)CC(c1ccccc1)c1cc(Cl)ccc1O (stereo not given),–,–,–,81,–,–,–
Cc1ccc(C(=O)Nc2ccc(Cc3ccncc3)cc2)cc1[N+](=O)[O-],–,–,–,–,–,–,·
Cn1c(SC2=CS(=O)(=O)c3ccccc32)nc2ccccc21,–,–,–,99,–,–,–
CCC(C)[C@H](NC(=O)NCCCn1ccnc1)C(=O)OC (stereo not given in full),–,–,–,52.3,–,–,–
CCOc1ccc(NC(=O)c2ccc(NC(=S)NC3CCCCC3)cc2)cc1,–,–,–,–,–,–,·
CCOC(=O)c1sc(NC(=O)CN2CCCC2)c(C(=O)OCC)c1C,–,–,–,93,–,–,–
c1ccc2c(CSCCc3ccncc3)cccc2c1,–,–,–,99,–,–,–
O=C(COC(=O)C1CCN(c2ccc(C(F)(F)F)cn2)CC1)Nc1ncc(Cl)cc1Cl,·,·,–,·,·,·,·
O=[N+]([O-])c1ccc(N/N=C/c2c[nH]c3ccccc23)cc1,–,–,–,98,–,–,–
CC(=O)Nc1cccc(C(=O)/C=C/c2cccs2)c1,–,–,–,93,–,–,–
CC(C)(C)NC(=O)COC(=O)c1ccc(NC(=O)CC#N)cc1,–,–,–,–,–,–,·
CC1CCCC(C)N1CC(O)COC1CCC(C(C)(C)C)CC1 (stereo not given),·,·,–,·,·,·,·
C1=CN2CCC1C(c1ccccc1)C2 (stereo not given),–,–,–,79.1,–,–,–
Oc1ccc2[nH]ccc2c1,–,–,–,87,–,56,–
Fc1cccc(-c2cc3nc4c(c(N5CCOCC5)n3n2)CCCC4)c1,–,–,–,–,–,–,·
O=C(NCc1ccccc1)N1CCN(c2ccc(Cl)c(Cl)c2)CC1,–,–,–,–,–,–,·
CCOC(=O)c1c(NC(=O)COc2cccc3c2CCN(CC)C3=O)sc2c1CCC2,–,–,–,59,–,–,·
COc1ccc(CNC(=O)c2c(N)n(CCCN3CCOCC3)c3nc4ccccc4nc23)cc1,–,–,–,87,–,–,·
Cc1ccc(S(=O)(=O)N/N=c2\oc3ccccc3cc2C(=O)Nc2cccc(C)c2)cc1,–,–,·,71,–,–,–
Cc1ccc(-c2cc(-c3ccc(F)cc3)c(C#N)c(N)n2)o1,–,–,–,60.2,–,–,–
Cc1cc(OCC(=O)N2CCOCC2)ccc1NC(=O)c1ccccc1C,·,·,–,·,·,·,·
O=C(CN1CCC(n2nnc3cc(C(F)(F)F)ccc32)CC1)NCc1cccs1,–,–,–,79,–,–,–
COCC(=O)Nc1nc(-c2ccc([N+](=O)[O-])cc2)cs1,–,–,–,–,–,–,·

# Source: PubChem
